# Active and inactive are the calls of the source. The calls are words filed in the database; no cut-off is given here.
# Columns and labels:
# [1] = test system: Klebsiella pneumoniae; assay: Depolarization of cytoplasmic membrane in Klebsiella pneumoniae ATCC 13883 at MIC measured for 45 mins by DiSC3-(5) dye based assay; format: functional, organism-based
# Summary of the method: (§1)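 Bacteria loaded with membrane-potential dye DiSC3-(5), then treated with peptide at its MIC for the respective strain; depolarization read as rise in dye fluorescence; polymyxin B and levofloxacin as reference antibiotics.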
# [2] = test system: MCF7; assay: Induction of apoptosis in human MCF7 cells in DMEM medium at pH 6 assessed as increase in cleaved PARP level at 5 uM; format: functional, cell-based
# Summary of the method: (§2)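 MCF-7 cells treated with peptides at pH 6; apoptosis detected by immunoblotting for cleaved PARP and cleaved caspase-3.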
# [3] = test system: MDA-MB-435; assay: Anti-cancer activity against human MDA-MB-435 cells incubated for 72 hrs by Cell Titer Glo assay; format: functional, cell-based; conditions: MDA-MB-435, 72 h
# [4] = test system: Staphylococcus aureus; assay: Antimicrobial activity against Staphylococcus aureus NE934 harboring single transposon insertion mutation in staphopain B at 30 uM incubated for 18 hrs relative to control; format: functional
# Summary of the method: (§3)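 CA-MRSA USA300 LAC derivative JE2 and single transposon insertion mutants derived from JE2, each lacking an extracellular protease gene, were exposed to peptides up to 30 μM. The read-out was percent growth inhibition. Peptides were dissolved in PBS, and tests were run in triplicate.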
# [5] = test system: RPMI-8226; assay: Anti-cancer activity against human RPMI-8226 cells incubated for 72 hrs by Cell Titer Glo assay; format: functional, cell-based; conditions: RPMI-8226, 72 h
# [6] = test system: DU-145; assay: Anti-cancer activity against human DU-145 cells incubated for 72 hrs by Cell Titer Glo assay; format: functional, cell-based; conditions: DU-145, 72 h
# [7] = test system: Monocyte; assay: Cytotoxicity against human monocytes assessed as deleterious effect upto 50 uM by flow cytometry; format: toxicity, cell-based
# Summary of the method: (§4)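 Whole blood from a healthy donor treated with peptides up to 50 μM; effect on B and T lymphocytes, granulocytes and monocytes assessed.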
# [8] = Toxicity against reconstructed human skin model assessed as irritation at 50 uM incubated for 1 hr followed by compound washout measured after 42 hrs by MTT assay; format: tissue-based, Skin of body
# Summary of the method: (§5)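 Reconstructed human epidermis with stratum corneum, per OECD TG 439 skin irritation guideline. Tissues exposed 1 h to peptide at 50 μM, then 42 h post-treatment incubation. Viability read by MTT. Controls were SDS and melittin.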
# [9] = test system: MCF7; assay: pH-dependent anticancer activity against human MCF7 cells in PBS medium at 10 uM incubated for 1 hr; format: functional, cell-based
# Summary of the method: (§6)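 Cells cultured in RPMI, DMEM or PBS, each adjusted to pH 8, 7 or 6, plus one unadjusted (~7.6). Peptide at 10 μM for only 1 h, to limit pH drift from CO₂-bicarbonate buffering. Cell viability read. Controls were melittin, ampicillin and PBS. Two independent repetitions; effects analysed by ANOVA.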
# [10] = test system: Enterococcus faecium; assay: Depolarization of cytoplasmic membrane in Enterococcus faecium ATCC 700221 at MIC measured for 45 mins by DiSC3-(5) dye based assay; format: functional, organism-based; summary of the method: as §1
# [11] = test system: MCF7; assay: pH-dependent anticancer activity against human MCF7 cells in DMEM medium at 10 uM incubated for 1 hr; format: functional, cell-based; summary of the method: as §6
# [12] = Toxicity against reconstructed human skin model assessed as tissue viability at 50 uM incubated for 1 hr followed by compound washout measured after 42 hrs by MTT assay; format: tissue-based, Skin of body; conditions: read-out: Activity; summary of the method: as §5
# [13] = test system: MCF7; assay: Induction of apoptosis in human MCF7 cells in DMEM medium at pH 6 assessed as increase in cleaved capase-3 level at 5 uM; format: functional, cell-based; summary of the method: as §2
# [14] = test system: MDA-MB-231; assay: Anti-cancer activity against human MDA-MB-231 cells incubated for 72 hrs by Cell Titer Glo assay; format: functional, cell-based; conditions: MDA-MB-231, 72 h
# [15] = Stability in human serum assessed as half life at 10 mg/ml by UPLC-MS analysis; format: ADME, cell-free
# Summary of the method: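 Peptides dissolved in PBS and incubated in 25% human serum. Intact peptide remaining followed over time to at least 6 h; half-life taken as time to 50% stability.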
# [16] = test system: SUD4; assay: Anti-cancer activity against human SU-DHL-4 cells incubated for 24 hrs by WST assay; format: functional, cell-based; conditions: SU-DHL-4, 24 h
# [17] = test system: Acinetobacter baumannii; assay: Anti-infective activity against Acinetobacter baumannii ATCC 19606 infected in neutropenic CD-1 mouse deep thigh infection model assessed as reduction in bacterial load at 0.16 mg/kg, ip measured after 4 days; format: functional, organism-based; conditions: time 4.0 day
# Summary of the method: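 Neutropenic mice infected intramuscularly in right thigh with 10⁶ cells per mL A. baumannii ATCC 19606; single intraperitoneal peptide dose at 10× MIC; bacterial load determined 4 days after treatment (euthanized day 8); n = 6 per group from three inocula; one-way ANOVA with Dunnett's test versus untreated.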
# [18] = test system: HL-60; assay: pH-dependent anticancer activity against human HL-60 cells in PBS medium at 10 uM incubated for 1 hr; format: functional, cell-based; summary of the method: as §6
# [19] = Toxicity in immunosuppressed Balb/c mouse excisional dorsal wound infection model infected with Acinetobacter baumannii NCTC 13301 assessed as decrease in animal survival at about 10 mg/kg treated for 7 days once daily measured after 45 days; format: organism-based; conditions: in vivo, 1080 h, time 45 day
# [20] = test system: HCT-15; assay: Anti-cancer activity against human HCT-15 cells incubated for 72 hrs by Cell Titer Glo assay; format: functional, cell-based; conditions: HCT-15, 72 h
# [21] = test system: U-251; assay: Anti-cancer activity against human U-251MG cells incubated for 72 hrs by Cell Titer Glo assay; format: functional, cell-based; conditions: U-251, 72 h
# [22] = test system: A498; assay: Anti-cancer activity against human A498 cells incubated for 72 hrs by Cell Titer Glo assay; format: functional, cell-based; conditions: A498, 72 h
# [23] = test system: K562; assay: Anti-cancer activity against human K562 cells incubated for 72 hrs by Cell Titer Glo assay; format: functional, cell-based; conditions: K562, 72 h
# [24] = test system: SW-620; assay: Anti-cancer activity against human SW620 cells incubated for 72 hrs by Cell Titer Glo assay; format: functional, cell-based; conditions: SW-620, 72 h
# [25] = Cytotoxicity against human granulocytes assessed as deleterious effect upto 50 uM by flow cytometry; format: toxicity, cell-based; conditions: granulocyte; summary of the method: as §4
# [26] = test system: CAKI-1; assay: Anti-cancer activity against human CAKI-1 cells incubated for 72 hrs by Cell Titer Glo assay; format: functional, cell-based; conditions: CAKI-1, 72 h
# [27] = test system: HCT-116; assay: pH-dependent anticancer activity against human HCT-116 cells in RPMI medium at 10 uM incubated for 1 hr; format: functional, cell-based; summary of the method: as §6
# [28] = test system: K562; assay: pH-dependent anticancer activity against human K562 cells in RPMI medium at 10 uM incubated for 1 hr; format: functional, cell-based; summary of the method: as §6
# [29] = test system: Staphylococcus aureus; assay: Antimicrobial activity against Staphylococcus aureus NE1740 harboring single transposon insertion mutation in staphopain A at 30 uM incubated for 18 hrs relative to control; format: functional; summary of the method: as §3
# [30] = test system: OVCAR-3; assay: Anti-cancer activity against human OVCAR-3 cells incubated for 72 hrs by Cell Titer Glo assay; format: functional, cell-based; conditions: OVCAR-3, 72 h
# [31] = test system: Acinetobacter baumannii; assay: Induction of outer membrane permeabilization in Acinetobacter baumannii ATCC 19606 measured for 20 mins by NPN uptake assay; format: functional, organism-based
# [32] = Anti-cancer activity against human MEC-1 cells incubated for 24 hrs by WST assay; format: functional, cell-based; conditions: MEC1, 24 h
# [33] = test system: B cell; assay: Cytotoxicity against human B-lymphocytes assessed as deleterious effect upto 50 uM by flow cytometry; format: toxicity, cell-based; summary of the method: as §4
# [34] = test system: Staphylococcus aureus; assay: Antimicrobial activity against Staphylococcus aureus NE1506 harboring single transposon insertion mutation in V8 protease at 30 uM incubated for 18 hrs relative to control; format: functional; summary of the method: as §3
substance,measurement,setting,value
H-KKKKLKKILKKLFQFINQLDNQLQDIKQNK-NH2,Activity,[1],Active
same,Activity,[2],Active
same,IC50,[3],1000 nM
same,inhibition at 30 µM,[4],< 45%
same,IC50,[5],1000 nM
same,IC50,[6],1000 nM
same,Activity,[7],Non-Toxic
same,Activity,[8],Non-Toxic
same,Activity,[9],Active
same,Activity,[10],Active
same,Activity,[11],Active
same,"viability at 1 h, 50 µM",[12],100%
same,Activity,[13],Active
same,IC50,[14],1000 nM
same,half-life at 10 mg/ml,[15],> 6 h
same,IC50,[16],≤ 10000 nM
same,Activity,[17],Active
same,Activity,[18],Active
same,Activity,[19],Toxic
same,IC50,[20],1000 nM
same,IC50,[21],1000 nM
same,IC50,[22],1000 nM
same,IC50,[23],1000 nM
same,IC50,[24],1000 nM
same,Activity,[25],Non-Toxic
same,IC50,[26],1000 nM
same,Activity,[27],Active
same,Activity,[28],Active
same,inhibition at 30 µM,[29],< 45%
same,IC50,[30],1000 nM
same,Activity,[31],inactive
same,IC50,[32],≤ 10000 nM
same,Activity,[33],Non-Toxic
same,inhibition at 30 µM,[34],< 45%
